Reference: article PMC11164251 (International journal of biological macromolecules, 2023)
Where two headings read alike, the source gives them in different places. Peptide text beside a SMILES is read from it.

What was measured:
[1] = molecular target: TbTFIIS2–2 LW domain (residue 251–359) F340A (T. brucei); assay: ITC
[2] = molecular target: TbTFIIS2–2 LW domain (residue 251–359) L336A (T. brucei); assay: ITC
ScTFIIS LW domain [3] = molecular target: ScTFIIS LW domain (Saccharomyces cerevisiae, UniProt P07273); format: binding
ScTFIIS LW domain [4] = molecular target: ScTFIIS LW domain (Saccharomyces cerevisiae, UniProt P07273, W72A); format: binding; conditions: ScTFIIS1–81 LW mutant W72A; ITC, pH 7.4, 200 mM NaCl, 25 °C
ScTFIIS LW domain [5] = molecular target: ScTFIIS LW domain (Saccharomyces cerevisiae, UniProt P07273, I69A); format: binding; conditions: ScTFIIS1–81 LW mutant I69A, pH 7.4, 25 °C
ScTFIIS LW domain [6] = molecular target: ScTFIIS LW domain (Saccharomyces cerevisiae, UniProt P07273, K66A); format: binding; conditions: ScTFIIS1–81 LW mutant K66A, pH 7.4, 25 °C
ScTFIIS LW domain [7] = molecular target: ScTFIIS LW domain (Saccharomyces cerevisiae, UniProt P07273, L41A); format: binding; conditions: ScTFIIS1–81 LW mutant L41A, pH 7.4, 25 °C
HsTFIIS LW domain [8] = molecular target: HsTFIIS LW domain (Homo sapiens, UniProt P23193, W73A); assay: ITC of HsLeo1 peptides with the HsTFIIS LW domain; format: binding; conditions: HsTFIIS1–96 LW mutant W73A, pH 7.4, 200 mM NaCl, 25 °C
Outline: (§1)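 Recombinant N-His-tagged LW domain (wild type or point mutant), expressed in E. coli BL21 (DE3) (0.5 mM IPTG, 16 °C, 20 h) and purified by Ni-NTA, gel filtration and ion exchange. ITC: 50 uM protein in cell, 1mM synthetic Leo1 peptides in syringe, 16 × 2 μl injections at 120 s intervals. Buffer: 25 mM Tris, 200 mM NaCl, 1 mM EDTA, 1 % glycerol, pH 7.4, 25 °C. Peptide-into-buffer heat of dilution subtracted.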

HsTFIIS LW domain [9] = molecular target: HsTFIIS LW domain (Homo sapiens, UniProt P23193); assay: ITC of HsLeo1 peptides with the HsTFIIS LW domain; format: binding; conditions: pH 7.4, 25 °C
Outline: as §1

HsTFIIS LW domain [10] = molecular target: HsTFIIS LW domain (Homo sapiens, UniProt P23193, L41A); assay: ITC of HsLeo1 peptides with the HsTFIIS LW domain; format: binding; conditions: HsTFIIS1–96 LW mutant L41A, pH 7.4, 200 mM NaCl, 25 °C
Outline: as §1

HsTFIIS LW domain [11] = molecular target: HsTFIIS LW domain (Homo sapiens, UniProt P23193, I70A); assay: ITC of HsLeo1 peptides with the HsTFIIS LW domain; format: binding; conditions: HsTFIIS1–96 LW mutant I70A, pH 7.4, 200 mM NaCl, 25 °C
Outline: as §1

HsTFIIS LW domain [12] = assay: ITC of HsLeo1 peptides with the HsTFIIS LW domain; format: binding, Homo sapiens; conditions: HsTFIIS LW domain mutant printed as W339A
Outline: as §1

HsTFIIS LW domain [13] = molecular target: HsTFIIS LW domain (Homo sapiens, UniProt P23193, K67A); assay: ITC of HsLeo1 peptides with the HsTFIIS LW domain; format: binding; conditions: HsTFIIS1–96 LW mutant K67A, pH 7.4, 200 mM NaCl, 25 °C
Outline: as §1

[14] = molecular target: T1, ScTFIIS LW domain (residue 1–81) I69A (S. cerevisiae, UniProt P07273 1-81, I69A); assay: ITC
T1 sequence (looked up): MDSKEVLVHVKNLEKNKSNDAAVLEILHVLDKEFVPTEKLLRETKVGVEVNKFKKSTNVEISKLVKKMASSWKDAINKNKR

[15] = molecular target: T2, ScTFIIS LW domain (residue 1–81) L41A (S. cerevisiae, UniProt P07273 1-81, L41A); assay: ITC
T2 sequence (looked up): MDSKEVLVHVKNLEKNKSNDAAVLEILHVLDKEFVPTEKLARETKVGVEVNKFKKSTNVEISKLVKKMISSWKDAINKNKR

[16] = molecular target: T3, ScTFIIS LW domain (residue 1–81), wild type (S. cerevisiae, UniProt P07273 1-81); assay: ITC
T3 sequence (looked up): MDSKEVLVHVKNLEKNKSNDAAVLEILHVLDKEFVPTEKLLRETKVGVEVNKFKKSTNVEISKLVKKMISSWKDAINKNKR

[17] = molecular target: T4, ScTFIIS LW domain (residue 1–81) K66A (S. cerevisiae, UniProt P07273 1-81, K66A); assay: ITC
T4 sequence (looked up): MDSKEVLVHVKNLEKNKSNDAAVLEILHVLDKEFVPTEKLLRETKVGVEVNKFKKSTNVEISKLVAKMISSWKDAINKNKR

[18] = molecular target: T5, ScTFIIS LW domain, longer version (residue 1–93) (S. cerevisiae, UniProt P07273 1-93); assay: ITC
T5 sequence (looked up): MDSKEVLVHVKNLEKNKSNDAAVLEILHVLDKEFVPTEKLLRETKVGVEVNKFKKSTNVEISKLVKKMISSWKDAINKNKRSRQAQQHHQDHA

[19] = molecular target: HsTFIIS LW domain (residue 1–96), wild type (H. sapiens, UniProt P23193 1-96); assay: ITC
[20] = molecular target: HsTFIIS LW domain without the C-terminus (residue 1–78) (H. sapiens, UniProt P23193 1-78); assay: ITC
[21] = molecular target: HsTFIIS LW domain (residue 1–96) K67A (H. sapiens, UniProt P23193 1-96, K67A); assay: ITC

Molecule: TbLeo1 peptide (residue 71–86) containing the LFG motif
- Kd [1]: 9.33 µM
- Kd [2]: 1.11 µM

Molecule: CC(C)C[C@H](NC(=O)[C@H](CCC(=O)O)NC(=O)[C@H](C)NC(=O)[C@H](CC(=O)O)NC(=O)[C@H](CCC(=O)O)NC(=O)[C@@H](N)CCC(=O)O)C(=O)N[C@@H](CC(=O)O)C(=O)N[C@@H](CC(=O)O)C(=O)N[C@@H](CC(C)C)C(=O)N[C@@H](Cc1ccccc1)C(=O)NCC(=O)N[C@@H](CC(=O)O)C(=O)N[C@@H](CC(=O)O)C(=O)N[C@@H](CC(N)=O)C(=O)N[C@@H](CC(=O)O)C(=O)O [ScLeo1_54–68] (H-EEDAELDDLFGDDND-OH; N-terminus and C-terminus assumed)
- N (ITC binding stoichiometry) (ScTFIIS LW domain [3]; ScTFIIS LW1–93, pH 7.4, 25 °C): 1.04
- N (ITC binding stoichiometry) (ScTFIIS LW domain [3]; wild type ScTFIIS1–81 LW, pH 7.4, 25 °C): 1.00
- Kd (ScTFIIS LW domain [4]): weak binding
- N (ITC binding stoichiometry) (ScTFIIS LW domain [5]): 0.99
- N (ITC binding stoichiometry) (ScTFIIS LW domain [6]): 0.95
- N (ITC binding stoichiometry) (ScTFIIS LW domain [7]): 1.03

Molecule: CC(C)C[C@H](NC(=O)[C@H](CCC(=O)O)NC(=O)[C@H](CCCCN)NC(=O)[C@H](CC(N)=O)NC(=O)[C@H](CO)NC(=O)[C@@H]1CCCN1C(=O)[C@@H](N)CCC(N)=O)C(=O)N[C@@H](Cc1ccccc1)C(=O)NCC(=O)N[C@@H](CC(=O)O)C(=O)N[C@@H](CC(=O)O)C(=O)N[C@@H](CO)C(=O)N[C@@H](CCC(=O)O)C(=O)N[C@@H](CC(=O)O)C(=O)N[C@@H](CCC(=O)O)C(=O)NCC(=O)O [HsLeo1_55–70] (H-QPSNKELFGDDSEDEG-OH; N-terminus and C-terminus assumed)
- Kd (HsTFIIS LW domain [8]): no binding
- N (ITC binding stoichiometry) (HsTFIIS LW domain [9]; HsTFIIS1–78 LW): 1.00
- N (ITC binding stoichiometry) (HsTFIIS LW domain [9]; wild type HsTFIIS1–96 LW): 0.96
- Kd (HsTFIIS LW domain [10]): no binding
- Kd (HsTFIIS LW domain [11]): no binding
- binding (ITC), result in words (HsTFIIS LW domain [12]): abolishes the interactions
- Kd (HsTFIIS LW domain [13]): weak binding

B1: ScLeo1 peptide (residue 54–68) containing the LFG motif (peptide, UniProt P38439 54-68, looked up)
peptide: EEDAELDDLFGDDND
- Kd [14]: 44 µM
- stoichiometry N [14]: 0.99
- Kd [15]: 37 µM
- stoichiometry N [15]: 1.03
- Kd [16]: 3.3 µM
- stoichiometry N [16]: 1
- Kd [17]: 5.1 µM
- stoichiometry N [17]: 0.95
- Kd [18]: 1.39 µM
- stoichiometry N [18]: 1.04

B2: HsLeo1 peptide (residue 55–70) containing an LFG motif (peptide, UniProt Q8WVC0 55-70, looked up)
peptide: QPSNKELFGDDSEDEG
- Kd [19]: 44 µM
- stoichiometry N [19]: 0.96
- Kd [20]: 57.6 µM
- stoichiometry N [20]: 1

B3: HsLeo1 peptide (residue 2–16) containing an LFG motif (peptide, UniProt Q8WVC0 2-16, looked up)
peptide: ADMEDLFGSDADSEA
- stoichiometry N [21]: 1
- stoichiometry N [19]: 1
- stoichiometry N [20]: 1
